Measured values reported in ChEMBL document CHEMBL4680118, “Cerpegin-derived furo[3,4-c]pyridine-3,4(1H,5H)-diones enhance cellular response to interferons by de novo pyrimidine biosynthesis inhibition” (Eur J Med Chem, 2020).
The source made the active and inactive calls. The rule behind the calls is not given here.

Columns and labels:
Format in all cases: cell-based
[1] = molecular target: T1, Dihydroorotate dehydrogenase (quinone), mitochondrial (Homo sapiens, UniProt Q02127); assay: Inhibition of DHODH in human HEK293 cells transfected with ISRE-luciferase reporter gene assessed as increase in INFgamma-stimulated cellular response at 80 uM measured after 24 hrs by luciferase reporter gene assay
How it was run: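 ISRE-Luc HEK-293 cells were treated with DMSO or compound at 80 μM, with or without recombinant IFN-γ at 150 IU/ml. Firefly luciferase was read 24 h later with Bright-Glo or Britelite, 0.1 s luminescence. Signal was normalized to DMSO + IFN-γ. Values are means ± SD of three independent experiments; two-tailed t-test.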

[2] = molecular target: T1, Dihydroorotate dehydrogenase (quinone), mitochondrial; assay: Inhibition of DHODH in human HEK293 cells transfected with ISRE-luciferase reporter gene assessed as increase in 250 IU/ml IFN-alpha stimulated IFIT3 mRNA expression at 80 uM measured after 16 hrs by RT-qPCR analysis relative to control
How it was run: (§1)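 ISRE-Luc HEK cells co-treated with increasing IFN-α concentrations and DMSO or compound (80 µM) for 16 h. Total RNA extracted from 2×10^5 cells with DNase step; qPCR 35 cycles. CT values normalized to RPL13A and unstimulated controls (2^-ΔΔCT), expressed as fold change versus DMSO alone. Three independent experiments; two-way ANOVA with Bonferroni.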

[3] = molecular target: T1, Dihydroorotate dehydrogenase (quinone), mitochondrial; assay: Inhibition of DHODH in human HEK293 cells transfected with ISRE-luciferase reporter gene assessed as increase in 60 IU/ml IFN-alpha stimulated IFITM3 mRNA expression at 80 uM measured after 16 hrs by RT-qPCR analysis relative to control
How it was run: (§2)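 HEK-293 ISRE-Luc cells (DMEM, 10% FCS, 37°C, 5% CO2) were given increasing IFN-α doses together with DMSO or compound at 80 μM, then harvested at 16 h. RNA was extracted from 2×10^5 cells with DNase treatment. Transcripts were run by qPCR for 35 cycles and normalized to RPL13A and to unstimulated controls by 2^-ΔΔCT. Values are fold change versus DMSO; three independent experiments; two-way ANOVA with Bonferroni.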

[4] = molecular target: T1, Dihydroorotate dehydrogenase (quinone), mitochondrial; assay: Inhibition of DHODH in human HEK293 cells transfected with ISRE-luciferase reporter gene assessed as increase in 125 IU/ml IFN-alpha stimulated IFIT3 mRNA expression at 80 uM measured after 16 hrs by RT-qPCR analysis relative to control; how it was run: as §1
[5] = molecular target: T1, Dihydroorotate dehydrogenase (quinone), mitochondrial; assay: Inhibition of DHODH in human HEK293 cells transfected with ISRE-luciferase reporter gene assessed as increase in 60 IU/ml IFN-alpha stimulated […] mRNA expression at 80 uM measured after 16 hrs by RT-qPCR analysis relative to control; how it was run: as §1
[6] = molecular target: T1, Dihydroorotate dehydrogenase (quinone), mitochondrial; assay: Inhibition of DHODH in human HEK293 cells transfected with ISRE-luciferase reporter gene assessed as increase in 250 IU/ml IFN-alpha stimulated IFITM3 mRNA expression at 80 uM measured after 16 hrs by RT-qPCR analysis relative to control; how it was run: as §1
[7] = molecular target: T1, Dihydroorotate dehydrogenase (quinone), mitochondrial; assay: Inhibition of DHODH in human HEK293 cells transfected with ISRE-luciferase reporter gene assessed as increase in 60 IU/ml IFN-alpha stimulated MX2 mRNA expression at 80 uM measured after 16 hrs by RT-qPCR analysis relative to control; how it was run: as §2
[8] = molecular target: T1, Dihydroorotate dehydrogenase (quinone), mitochondrial; assay: Inhibition of DHODH in human HEK293 cells transfected with ISRE-luciferase reporter gene assessed as increase in 30 IU/ml IFN-alpha stimulated IFIT2 mRNA expression at 80 uM measured after 16 hrs by RT-qPCR analysis relative to control; how it was run: as §1
[9] = molecular target: T1, Dihydroorotate dehydrogenase (quinone), mitochondrial; assay: Inhibition of DHODH in human HEK-293 cells transfected with ISRE-luciferase reporter gene assessed as increase in 150 IU/ml IFN-alpha mediated cellular response at 80 uM in presence of mirin measured after 24 hrs by luciferase reporter gene assay; conditions: HEK293
How it was run: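 ISRE-Luc HEK-293 cells given IFN-α (150 IU/ml) alone or with test compound (80 µM), with or without the MRE11 inhibitor mirin, ATR inhibitor AZD6738, CHK1 inhibitor PF477736 or P300/CBP inhibitor C636. Firefly luciferase read 24 h later, normalized to IFN-α alone. Means ± SD of at least three independent experiments.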

[10] = molecular target: T1, Dihydroorotate dehydrogenase (quinone), mitochondrial; assay: Inhibition of DHODH in human HEK293 cells transfected with ISRE-luciferase reporter gene assessed as increase in 250 IU/ml IFN-alpha stimulated PKR mRNA expression at 80 uM measured after 16 hrs by RT-qPCR analysis relative to control; how it was run: as §1
[11] = molecular target: T1, Dihydroorotate dehydrogenase (quinone), mitochondrial; assay: Inhibition of DHODH in […] treated with R848 stimulated cell supernatant assessed as increase in IFN-gamma-containing conditioned supernatant-stimulated cellular response at 80 uM measured after 24 hrs by luciferase reporter gene assay
How it was run: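 Donor PBMCs were activated for 24 h with R848 at 5 µg/ml, and the supernatants (containing IFN-γ) were collected. HEK-293 ISRE-Luc reporter cells, not PBMCs, were then stimulated with these supernatants diluted 1/8 to 1/64, in the presence of DMSO or compound at 80 μM. Luciferase was read at 24 h and normalized to cells given the 1/8 dilution. Three independent experiments; two-way ANOVA with Bonferroni.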

[12] = molecular target: T1, Dihydroorotate dehydrogenase (quinone), mitochondrial; assay: Inhibition of DHODH in human HEK293 cells transfected with ISRE-luciferase reporter gene assessed as increase in 125 IU/ml IFN-alpha stimulated MX2 mRNA expression at 80 uM measured after 16 hrs by RT-qPCR analysis relative to control; how it was run: as §1
[13] = molecular target: T1, Dihydroorotate dehydrogenase (quinone), mitochondrial; assay: Inhibition of DHODH in human HEK-293 cells transfected with ISRE-luciferase reporter gene assessed as increase in IFN-alpha mediated cellular response at 80 uM in presence of DHO measured after 24 hrs by luciferase reporter gene assay; conditions: HEK293
How it was run: (§3)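 ISRE-Luc HEK-293 cells exposed to increasing IFN-α concentrations with DMSO or compound (80 µM), supplemented with uridine (125 µM) or with 3 mM orotate or DHO. Reporter luciferase read after 24 h, normalized to DMSO + IFN-α 250 IU/ml. Means ± SD of three independent experiments; two-way ANOVA.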

[14] = molecular target: T1, Dihydroorotate dehydrogenase (quinone), mitochondrial; assay: Inhibition of DHODH in human HEK293 cells transfected with ISRE-luciferase reporter gene assessed as increase in 125 IU/ml IFN-alpha stimulated PKR mRNA expression at 80 uM measured after 16 hrs by RT-qPCR analysis relative to control; how it was run: as §1
[15] = molecular target: T1, Dihydroorotate dehydrogenase (quinone), mitochondrial; assay: Inhibition of DHODH in human HEK293 cells transfected with ISRE-luciferase reporter gene assessed as increase in 60 IU/ml IFN-alpha stimulated DDX58 mRNA expression at 80 uM measured after 16 hrs by RT-qPCR analysis relative to control; how it was run: as §1
[16] = molecular target: T1, Dihydroorotate dehydrogenase (quinone), mitochondrial; assay: Inhibition of DHODH in human HEK-293 cells transfected with ISRE-luciferase reporter gene assessed as increase in IFN-alpha mediated cellular response at 80 uM in presence of orotate measured after 24 hrs by luciferase reporter gene assay; conditions: HEK293; how it was run: as §3
[17] = molecular target: T1, Dihydroorotate dehydrogenase (quinone), mitochondrial; assay: Inhibition of DHODH in human HEK293 cells transfected with ISRE-luciferase reporter gene assessed as increase in 125 IU/ml IFN-alpha stimulated […] mRNA expression at 80 uM measured after 16 hrs by RT-qPCR analysis relative to control; how it was run: as §1

T1 sequence (Q02127 whole entry): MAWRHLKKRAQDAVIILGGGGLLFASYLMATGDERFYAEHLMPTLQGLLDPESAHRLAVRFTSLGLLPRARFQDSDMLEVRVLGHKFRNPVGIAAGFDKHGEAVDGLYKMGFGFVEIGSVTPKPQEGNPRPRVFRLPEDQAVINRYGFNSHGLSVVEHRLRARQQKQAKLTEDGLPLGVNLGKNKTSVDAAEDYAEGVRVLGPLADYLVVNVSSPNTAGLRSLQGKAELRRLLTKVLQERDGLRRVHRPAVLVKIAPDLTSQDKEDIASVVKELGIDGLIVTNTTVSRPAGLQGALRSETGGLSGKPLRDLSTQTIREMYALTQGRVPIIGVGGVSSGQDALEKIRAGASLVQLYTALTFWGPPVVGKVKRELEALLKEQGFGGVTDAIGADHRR

## O=C1OC2(CCCCC2)c2ccn(C3CC3)c(=O)c21
[1]
  Activity: Active
[2]
  fold change (FC): 129
[3]
  fold change (FC): 12
[4]
  fold change (FC): 99
[5]
  fold change (FC): 83
[6]
  fold change (FC): 15
[7]
  fold change (FC): 13
[8]
  fold change (FC): 26
[9]
  Activity: inactive
[10]
  fold change (FC): 4
[11]
  Activity: Active
[12]
  fold change (FC): 20
[13]
  Activity: Active
[14]
  fold change (FC): 3
[15]
  fold change (FC): 23
[16]
  Activity: inactive
[17]
  fold change (FC): 117
